Activity calls are given as the source filed them.
Tests used:
Cavia porcellus [1] = species on record: Cavia porcellus; test: The dose producing 75% increase in contractility in guinea pig atria; assay type: functional
Method in brief: (§1)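 Isolated guinea pig left atria were equilibrated 1 h, set to 1 g resting tension, and paced with 10-ms rectangular pulses at 90/min, 20% above threshold (minimum 5 V). Cumulative doses in propylene glycol/water (7:3) were added at 30-min intervals or 5 min after maximum effect. Isometric force change was referenced to control atria. At least nine replicate curves were fitted, and ΔF75 was read from the pooled fitted curve.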

Cavia porcellus [2] = species on record: Cavia porcellus; test: Binding affinity against digitalis receptor was determined relative to digitoxigenin
Cavia porcellus [3] = species on record: Cavia porcellus; test: Relative potency of compound to Digitalis receptor was determined to that of digitoxigenin; Inactive
Cavia porcellus [4] = species on record: Cavia porcellus; test: The dose producing 75% increase in contractility in guinea pig atria; Inactive; assay type: functional; method in brief: as §1
Cavia porcellus [5] = species on record: Cavia porcellus; test: The dose producing 75% increase in contractility in guinea pig atria

SMILES | Delta F75 (Cavia porcellus [1]) [M l-1] | other results
C[C@]12CC[C@H](O)CC1CC[C@@H]1[C@@H]2CC[C@]2(C)[C@@H](/C=C/C#N)CC[C@]12O (some centres not stated) | 1.6e-06 | Relative potency (Cavia porcellus [2]): 0.69
C[C@]12CC[C@H](O[C@@H]3O[C@H](CO)[C@@H](O)[C@H](O)[C@H]3O)C[C@@H]1CC[C@@H]1[C@@H]2CC[C@]2(C)[C@@H](/C=C/C#N)CC[C@@]12O | 6.9e-07 | –
C[C@H]1O[C@@H](O[C@H]2[C@@H](O)C[C@H](O[C@H]3[C@@H](O)C[C@H](O[C@H]4CC[C@@]5(C)[C@H](CC[C@@H]6[C@@H]5C[C@@H](O)[C@]5(C)[C@@H](C7=CC(=O)OC7)CC[C@]65O)C4)O[C@@H]3C)O[C@@H]2C)C[C@H](O)[C@@H]1O [DIGOXIN] | 6.6e-07 | –
C[C@]12CC[C@H](O)CC1CC[C@@H]1[C@@H]2CC[C@]2(C)[C@@H](/C=C/C(=O)O)CC[C@]12O (some centres not stated) | – | Relative potency (Cavia porcellus [3]): inactive; Delta F75 (Cavia porcellus [4]): inactive
CC(=O)/C=C/[C@H]1CC[C@@]2(O)[C@@H]3CC[C@H]4C[C@@H](O[C@@H]5O[C@H](CO)[C@@H](O)[C@H](O)[C@H]5O)CC[C@]4(C)[C@H]3CC[C@]12C | 3.1e-06 | –
C[C@@H]1O[C@@H](O[C@H]2C[C@@H](O)[C@]3(CO)[C@H]4[C@H](O)C[C@]5(C)[C@@H](C6=CC(=O)OC6)CC[C@]5(O)[C@@H]4CC[C@]3(O)C2)[C@H](O)[C@H](O)[C@H]1O [OUABAIN] | – | Delta F75 (Cavia porcellus [5]): 2.9e-07 M l-1
COC(=O)/C=C/[C@H]1CC[C@]2(O)[C@@H]3CCC4C[C@@H](O)CC[C@]4(C)[C@H]3CC[C@]12C (some centres not stated) | 3.8e-06 | Relative potency (Cavia porcellus [2]): 0.29
CC(=O)/C=C/[C@H]1CC[C@]2(O)[C@@H]3CCC4C[C@@H](O)CC[C@]4(C)[C@H]3CC[C@]12C (some centres not stated) | 5.6e-06 | –
COC(=O)/C=C/[C@H]1CC[C@@]2(O)[C@@H]3CC[C@H]4C[C@@H](O[C@@H]5O[C@H](CO)[C@@H](O)[C@H](O)[C@H]5O)CC[C@]4(C)[C@H]3CC[C@]12C | 1.5e-06 | –
CCCOC(=O)/C=C/[C@H]1CC[C@@]2(O)[C@@H]3CC[C@H]4C[C@@H](O[C@@H]5O[C@H](CO)[C@@H](O)[C@H](O)[C@H]5O)CC[C@]4(C)[C@H]3CC[C@]12C | 1.1e-05 | –
CCOC(=O)/C=C/[C@H]1CC[C@@]2(O)[C@@H]3CC[C@H]4C[C@@H](O[C@@H]5O[C@H](CO)[C@@H](O)[C@H](O)[C@H]5O)CC[C@]4(C)[C@H]3CC[C@]12C | 6.2e-06 | –
C[C@H]1O[C@@H](O[C@H]2[C@@H](O)C[C@H](O[C@H]3[C@@H](O)C[C@H](O[C@H]4CC[C@@]5(C)[C@H](CC[C@@H]6[C@@H]5CC[C@]5(C)[C@@H](C7=CC(=O)OC7)CC[C@]65O)C4)O[C@@H]3C)O[C@@H]2C)C[C@H](O)[C@@H]1O [DIGITOXIN] | 1.6e-07 | –
CC(C)OC(=O)/C=C/[C@H]1CC[C@@]2(O)[C@@H]3CC[C@H]4C[C@@H](O[C@@H]5O[C@H](CO)[C@@H](O)[C@H](O)[C@H]5O)CC[C@]4(C)[C@H]3CC[C@]12C | 1.5e-05 | –
C[C@]12CC[C@H](O)C[C@H]1CC[C@@H]1[C@@H]2CC[C@]2(C)[C@@H](C3=CC(=O)OC3)CC[C@]12O [DIGITOXIGENIN] | – | Relative potency (Cavia porcellus [2]): 1; Delta F75 (Cavia porcellus [5]): 1.1e-06 M l-1
CCCCOC(=O)/C=C/[C@H]1CC[C@@]2(O)[C@@H]3CC[C@H]4C[C@@H](O[C@@H]5O[C@H](CO)[C@@H](O)[C@H](O)[C@H]5O)CC[C@]4(C)[C@H]3CC[C@]12C | 6.9e-05 | –
C[C@]12CC[C@H](O)C[C@H]1CC[C@@H]1[C@@H]2CC[C@]2(C)[C@@H](/C=C/C(N)=O)CC[C@]12O | <20 | Relative potency (Cavia porcellus [2]): < 0.01
CC(C)COC(=O)/C=C/[C@H]1CC[C@@]2(O)[C@@H]3CC[C@H]4C[C@@H](O[C@@H]5O[C@H](CO)[C@@H](O)[C@H](O)[C@H]5O)CC[C@]4(C)[C@H]3CC[C@]12C | 6.3e-05 | –
